Measured values published in ChEMBL document CHEMBL1142894, “Preparation of 5-aryl-3-alkylthio-l,2,4-triazoles and corresponding sulfones with antiinflammatory-analgesic activity” (Bioorg Med Chem, 2007).
Calls of active or inactive are those of the source. The calls are words filed in the database; no cut-off is given here.

Tests used:
[1] = test system: Mus musculus; test: Analgesic activity against p-benzoquinone-induced abdominal constriction in Swiss albino mouse assessed as number of writhings at 50 mg/kg, po; assay type: functional, Abdomen
In short: (§1)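 Test samples given orally in 0.5% CMC; vehicle to controls. 60 min later, 2.5% (v/v) p-benzoquinone in distilled water, 0.1 ml/10 g, given i.p. Mice housed singly; writhes counted for 15 min starting 5 min after injection. Activity is % change from vehicle controls. n = 6; mean ± SEM.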

[2] = test system: Mus musculus; test: Inhibition of carrageenan-induced paw edema in Swiss albino mouse at 100 mg/kg, po after 270 mins relative to control; assay type: functional; conditions: 4.5 h
In short: (§2)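 Oral dosing in 0.5% CMC; vehicle to controls. Then carrageenan (0.5 mg/25 ll, freshly suspended in 154 mM saline) injected into the right hind paw subplantar tissue; saline into the left paw. Right-left footpad thickness difference measured by dial gauge calliper every 90 min over 6 h. Inhibition % is relative to vehicle control. n = 6; mean ± SEM.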

[3] = test system: Mus musculus; test: Antiinflammatory activity against carrageenan-induced paw edema in Swiss albino mouse assessed as swelling thickness at 25 mg/kg, po after 360 mins; assay type: functional; in short: as §2
[4] = test system: Mus musculus; test: Acute toxicity in Swiss albino mouse assessed as lethal effect at 100 mg/kg/day, po after 72 hrs; assay type: organism-based; set-up: route oral; conditions: in vivo
In short: (§3)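 Oral single dose suspended in 0.5% carboxymethylcellulose, given after a 24 h fast; food and water returned 1 h after dosing. Vehicle-only controls. Mice observed at 1 h, then once daily for 72 h, for toxic signs and mortality.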

[5] = test system: Mus musculus; test: Analgesic activity against p-benzoquinone-induced abdominal constriction in Swiss albino mouse assessed as number of writhings at 200 mg/kg, po; assay type: functional, Abdomen; in short: as §1
[6] = test system: Mus musculus; test: Inhibition of p-benzoquinone-induced writhing in Swiss albino mouse at 50 mg/kg, po relative to control; assay type: functional
In short: (§4)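 Mice, n = 6 per group, dosed orally with a suspension in 0.5% sodium CMC. 60 min later, 0.1 ml/10 g of 2.5% […] p-benzoquinone in distilled water given ip. Abdominal writhes counted per animal for 15 min, starting 5 min after injection. Expressed as % change in mean writhing count versus vehicle controls.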

[7] = test system: Mus musculus; test: Inhibition of p-benzoquinone-induced writhing in Swiss albino mouse at 25 mg/kg, po relative to control; assay type: functional; in short: as §4
[8] = test system: Mus musculus; test: Gastric-ulcerogenic effect in Swiss albino mouse assessed as lesions at 100 mg/kg, po; assay type: functional, organism-based; set-up: dose 100 mg/kg
In short: (§5)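 Mice killed under deep ether anesthesia 3 h after the writhing test; the oral dose in 0.5% CMC was the one used in that test. Stomachs removed, opened along the great curvature and examined under a dissecting microscope for lesions or bleeding. Reported as ratio of ulceration; n = 6.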

[9] = test system: Mus musculus; test: Antiinflammatory activity against carrageenan-induced paw edema in Swiss albino mouse assessed as swelling thickness at 100 mg/kg, po after 360 mins; assay type: functional; in short: as §2
[10] = test system: Mus musculus; test: Inhibition of carrageenan-induced paw edema in Swiss albino mouse at 50 mg/kg, po after 360 mins relative to control; assay type: functional; conditions: 6 h
In short: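 Mice, n = 6 per group. Test agent given orally as a suspension in 0.5% sodium CMC in distilled water; controls received vehicle only. Afterwards, 0.5 mg/25 ll carrageenan in saline (154 mM NaCl) injected subplantar into the right hind paw, saline into the left. Right-minus-left footpad thickness measured by dial gauge caliper every 90 min for 6 h. Inhibition is relative to vehicle-control group means.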

[11] = test system: Mus musculus; test: Inhibition of carrageenan-induced paw edema in Swiss albino mouse at 100 mg/kg, po after 180 mins relative to control; assay type: functional; conditions: 3 h; in short: as §2
[12] = test system: Mus musculus; test: Analgesic activity against p-benzoquinone-induced abdominal constriction in Swiss albino mouse assessed as number of writhings at 100 mg/kg, po; assay type: functional, Abdomen; in short: as §1
[13] = test system: Mus musculus; test: Antiinflammatory activity against carrageenan-induced paw edema in Swiss albino mouse assessed as swelling thickness at 50 mg/kg, po after 270 mins; assay type: functional; in short: as §2
[14] = test system: Mus musculus; test: Inhibition of p-benzoquinone-induced writhing in Swiss albino mouse at 100 mg/kg, po relative to control; assay type: functional; in short: as §4
[15] = test system: Mus musculus; test: Acute toxicity in Swiss albino mouse assessed as lethal effect at 50 mg/kg/day, po after 72 hrs; assay type: organism-based; set-up: route oral; conditions: in vivo; in short: as §3
[16] = test system: Mus musculus; test: Inhibition of carrageenan-induced paw edema in Swiss albino mouse at 25 mg/kg, po after 360 mins relative to control; assay type: functional; conditions: 6 h; in short: as §2
[17] = test system: Mus musculus; test: Inhibition of carrageenan-induced paw edema in Swiss albino mouse at 25 mg/kg, po after 90 mins relative to control; assay type: functional; conditions: 1.5 h; in short: as §2
[18] = test system: Mus musculus; test: Inhibition of carrageenan-induced paw edema in Swiss albino mouse at 200 mg/kg, po after 360 mins relative to control; assay type: functional; conditions: 6 h; in short: as §2
[19] = test system: Mus musculus; test: Inhibition of carrageenan-induced paw edema in Swiss albino mouse at 100 mg/kg, po after 90 mins relative to control; assay type: functional; conditions: 1.5 h; in short: as §2
[20] = test system: Mus musculus; test: Antiinflammatory activity against carrageenan-induced paw edema in Swiss albino mouse assessed as swelling thickness at 50 mg/kg, po after 90 mins; assay type: functional; in short: as §2
[21] = test system: Mus musculus; test: Inhibition of carrageenan-induced paw edema in Swiss albino mouse at 25 mg/kg, po after 180 mins relative to control; assay type: functional; conditions: 3 h; in short: as §2
[22] = test system: Mus musculus; test: Gastric-ulcerogenic effect in Swiss albino mouse assessed as lesions at 25 mg/kg, po; assay type: functional, organism-based; set-up: dose 25 mg/kg; in short: as §5
[23] = test system: Mus musculus; test: Antiinflammatory activity against carrageenan-induced paw edema in Swiss albino mouse assessed as swelling thickness at 200 mg/kg, po after 90 mins; assay type: functional; in short: as §2
[24] = test system: Mus musculus; test: Analgesic activity against p-benzoquinone-induced abdominal constriction in Swiss albino mouse assessed as number of writhings at 25 mg/kg, po; assay type: functional, Abdomen; in short: as §1

CCS(=O)(=O)c1nc(-c2ccccc2)n[nH]1
Activity [1]: 26.7 | inhibition in vivo at 100 mg/kg [2]: 33.3% | Activity [3]: 62.4 10^-2mm | Activity [4]: Non-toxic | Activity [5]: 48.5 | inhibition in vivo at 50 mg/kg [6]: 48.1% | inhibition in vivo at 25 mg/kg [7]: 25.7% | Activity [8]: Active | Activity [9]: 43.5 10^-2mm | inhibition in vivo at 50 mg/kg [10]: 38.6% | inhibition in vivo at 100 mg/kg [11]: 31.7% | Activity [12]: 27.5 | Activity [13]: 44.6 10^-2mm | inhibition in vivo at 100 mg/kg [14]: 41.9% | Activity [15]: Non-toxic | inhibition in vivo at 25 mg/kg [16]: 13.3% | inhibition in vivo at 25 mg/kg [17]: 8.6% | inhibition in vivo at 200 mg/kg [18]: 9.4% | inhibition in vivo at 100 mg/kg [19]: 25.9% | Activity [20]: 39.2 10^-2mm | inhibition in vivo at 25 mg/kg [21]: 7.7% | Activity [22]: Active | Activity [23]: 47.9 10^-2mm | Activity [24]: 38.2
